Measurements reported in ChEMBL document CHEMBL3352298, “Identification of potent orally active factor Xa inhibitors based on conjugation strategy and application of predictable fragment recommender system” (Bioorg Med Chem, 2015).
Active and inactive are the calls of the source. The rule behind the calls is not given here.

Tests used:
Mus musculus = experiment: Anticoagulant activity in ICR mouse plasma assessed as prolongation of prothombin time at 100 mg/kg, po after 0.5 to 2 hrs relative to untreated control; format: functional
How it was run: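 Male ICR mice (30–37 g) given compound dissolved or suspended in 0.5% methyl cellulose, 100 mg/kg by gastric tube. PT measured by coagulometer at 37 °C with thromboplastin; expressed as fold of vehicle-treated baseline; n = 3.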

Coagulation factor X [1] = target: T1, Coagulation factor X (Homo sapiens, UniProt P00742); experiment: Inhibition of human factor 10a using S-2222 chromogenic substrate assessed as hydrolysis by microplate reader
T1 sequence (P00742 41-179 limits assumed): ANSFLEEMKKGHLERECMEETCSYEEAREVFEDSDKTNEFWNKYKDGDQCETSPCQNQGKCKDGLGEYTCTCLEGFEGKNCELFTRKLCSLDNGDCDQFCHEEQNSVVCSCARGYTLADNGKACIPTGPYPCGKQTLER
T1 sequence (P00742 235-488 limits assumed): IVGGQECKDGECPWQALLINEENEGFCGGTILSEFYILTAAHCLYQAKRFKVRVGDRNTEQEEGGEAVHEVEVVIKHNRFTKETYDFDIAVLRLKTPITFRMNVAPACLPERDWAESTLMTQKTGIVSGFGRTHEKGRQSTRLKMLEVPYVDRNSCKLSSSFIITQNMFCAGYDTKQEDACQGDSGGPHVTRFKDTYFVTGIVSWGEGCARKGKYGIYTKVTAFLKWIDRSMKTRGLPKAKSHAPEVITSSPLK

Coagulation factor X [2] = target: T1, Coagulation factor X; experiment: Inhibition of human factor 10a using S-2222 chromogenic substrate assessed as hydrolysis at 1.36 uM by microplate reader
How it was run: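 Purified human fXa with chromogenic substrate S-2222 and inhibitor in 0.05 M Tris-HCl pH 8.4 or 0.15 M NaCl; reaction started with enzyme. Hydrolysis read continuously at 405 nm, 37 °C. Percent inhibition at final inhibitor 1.36 µM, single run.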

Prothrombin = Prothrombin (Homo sapiens, UniProt P00734); experiment: Inhibition of human Thrombin using S-2238 chromogenic substrate assessed as hydrolysis by microplate reader
Plasma [3] = experiment: Anticoagulant activity in human plasma assessed as concentration required to double clotting time; format: functional
How it was run: (§1)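 Citrated plasma (human or mouse) spun at 3000 rpm for 10 min and stored at −40 °C. Clotting times read on a coagulometer at 37 °C; PT with thromboplastin, compared with a distilled water control. CT2 (concentration doubling clotting time) taken from each concentration–response curve; three determinations, mean reported.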

Plasma [4] = experiment: Anticoagulant activity in mouse plasma assessed as concentration required to prolong prothombin time; format: functional; how it was run: as §1
Trypsin = Trypsin (Homo sapiens, UniProt P07477+P07478+P35030); experiment: Inhibition of human Trypsin using S-2222 chromogenic substrate assessed as hydrolysis by microplate reader

## COc1ccc(NC(=O)c2ccc(C)c(O)c2NC(=O)c2ccc(N3CCCN(C)CC3)cc2)cc1.Cl
Mus musculus
  Ratio: 0.95
Coagulation factor X [1]
  IC50: 61 nM

## Cc1ccc(NC(=O)c2ccccc2NC(=O)c2ccc(N3CCCN(C)CC3)cc2)cc1
Coagulation factor X [2]
  inhibition: 94%

## COc1ccc(NC(=O)c2ccccc2NC(=O)c2ccc(N3CCCN(C)CC3)cc2)cc1OC
Coagulation factor X [2]
  inhibition: inactive

## CN1CCCN(c2ccc(C(=O)Nc3ccccc3C(=O)Nc3ccc(OC(F)(F)F)cc3)cc2)CC1
Coagulation factor X [2]
  inhibition: 32%

## CN1CCCN(c2ccc(C(=O)Nc3c(O)cc(Cl)cc3C(=O)Nc3ccc(Cl)cn3)cc2)CC1.Cl
Mus musculus
  Ratio: 7.8
Coagulation factor X [1]
  IC50: 8.7 nM

## COc1ccc(NC(=O)c2cccc(O)c2NC(=O)c2ccc(N3CCCN(C)CC3)cc2)nc1.Cl
Mus musculus
  Ratio: 2.03
Coagulation factor X [1]
  IC50: 220 nM

## CN1CCCN(c2ccc(C(=O)Nc3c(O)cccc3C(=O)Nc3ccc(Cl)cc3)cc2)CC1.Cl
Mus musculus
  Ratio: 2.67
Coagulation factor X [1]
  IC50: 6.9 nM

## COc1cccc(NC(=O)c2ccccc2NC(=O)c2ccc(N3CCCN(C)CC3)cc2)c1
Coagulation factor X [2]
  inhibition: 40%

## COc1ccc(NC(=O)c2cccc(O)c2NC(=O)c2ccc(N3CCCN(C)CC3)cc2)cc1.Cl
Mus musculus
  Ratio: 1.97
Coagulation factor X [1]
  IC50: 150 nM

## Cc1ccc(NC(=O)c2cccc(O)c2NC(=O)c2ccc(N3CCCN(C)CC3)cc2)nc1.Cl
Mus musculus
  Ratio: 2.13
Coagulation factor X [1]
  IC50: 290 nM

## Cc1cc(NC(=O)c2ccccc2NC(=O)c2ccc(N3CCCN(C)CC3)cc2)sn1
Coagulation factor X [2]
  inhibition: inactive

## CN1CCCN(c2ccc(C(=O)Nc3ccccc3C(=O)Nc3nc4ccccc4[nH]3)cc2)CC1
Coagulation factor X [2]
  inhibition: inactive

## Cc1cccc(NC(=O)c2ccccc2NC(=O)c2ccc(N3CCCN(C)CC3)cc2)c1
Coagulation factor X [2]
  inhibition: 88%

## COc1ccc(NC(=O)c2ccccc2NC(=O)c2ccc(N3CCCN(C)CC3)cc2)cc1Cl
Coagulation factor X [2]
  inhibition: 39%

## CN1CCCN(c2ccc(C(=O)Nc3ccccc3C(=O)Nc3ccccc3Cl)cc2)CC1
Coagulation factor X [2]
  inhibition: 11%

## COc1ccc(NC(=O)c2ccccc2NC(=O)c2ccc(N3CCCN(C)CC3)cc2)cc1.Cl
Mus musculus
  Ratio: 1.02
Coagulation factor X [2]
  inhibition: 85%

## CN1CCCN(c2ccc(C(=O)Nc3ccccc3C(=O)Nc3ccc(Cl)cc3)cc2)CC1
Coagulation factor X [2]
  inhibition: 100%

## CN1CCCN(c2ccc(C(=O)Nc3c(O)cccc3C(=O)Nc3ccc(Cl)cn3)cc2)CC1.Cl
Mus musculus
  Ratio: 3.61
Coagulation factor X [1]
  IC50: 16 nM

## CC(C)c1ccc(NC(=O)c2ccccc2NC(=O)c2ccc(N3CCCN(C)CC3)cc2)cc1
Coagulation factor X [2]
  inhibition: 23%

## CN1CCCN(c2ccc(C(=O)Nc3ccccc3C(=O)Nc3ccc(N(C)C)cc3)cc2)CC1
Coagulation factor X [2]
  inhibition: 24%

## CN1CCCN(c2ccc(C(=O)Nc3c(O[C@@H]4O[C@H](C(=O)O)[C@@H](O)[C@H](O)[C@H]4O)cc(Cl)cc3C(=O)Nc3ccc(Cl)cn3)cc2)CC1
Prothrombin
  IC50: > 100000 nM
Plasma [3]
  Activity: 0.27 µM
Plasma [4]
  Activity: 0.28 µM
Coagulation factor X [1]
  IC50: 1.5 nM
Trypsin
  IC50: > 100000 nM

## CS(=O)(=O)c1ccccc1-c1ccc(NC(=O)c2cc(C(F)(F)F)nn2-c2cccc(CN)c2)c(F)c1.Cl
Plasma [3]
  Activity: 0.67 µM
Plasma [4]
  Activity: 0.7 µM

## COc1ccc(NC(=O)c2cc(Cl)cc(O)c2NC(=O)c2ccc(N3CCCN(C)CC3)cc2)cc1.Cl
Mus musculus
  Ratio: 3.91
Coagulation factor X [1]
  IC50: 68 nM

## CN1CCCN(c2ccc(C(=O)Nc3ccccc3C(=O)Nc3ccccn3)cc2)CC1
Coagulation factor X [2]
  inhibition: 38%

## Cc1cc(NC(=O)c2ccccc2NC(=O)c2ccc(N3CCCN(C)CC3)cc2)n[nH]1
Coagulation factor X [2]
  inhibition: inactive

## CN1CCCN(c2ccc(C(=O)Nc3ccc(Cl)cc3C(=O)Nc3ccc(Cl)cn3)cc2)CC1.Cl
Mus musculus
  Ratio: 1.21
Coagulation factor X [1]
  IC50: 3.6 nM

## Cc1ccc(NC(=O)c2cccc(O)c2NC(=O)c2ccc(N3CCCN(C)CC3)cc2)cc1.Cl
Mus musculus
  Ratio: 2.11
Coagulation factor X [1]
  IC50: 68 nM

## COc1ccc(NC(=O)c2ccccc2NC(=O)c2ccc(N3CCCN(C)CC3)cc2)cn1
Coagulation factor X [2]
  inhibition: 7%

## Cc1cccc(NC(=O)c2ccccc2NC(=O)c2ccc(N3CCCN(C)CC3)cc2)n1
Coagulation factor X [2]
  inhibition: 9%

## CCc1ccc(NC(=O)c2ccccc2NC(=O)c2ccc(N3CCCN(C)CC3)cc2)cc1
Coagulation factor X [2]
  inhibition: 15%

## CN1CCCN(c2ccc(C(=O)Nc3ccccc3C(=O)Nc3ccc(Oc4ccccc4)cc3)cc2)CC1
Coagulation factor X [2]
  inhibition: 22%

## CN1CCCN(c2ccc(C(=O)Nc3ccccc3C(=O)Nc3ccc4ccccc4n3)cc2)CC1
Coagulation factor X [2]
  inhibition: inactive

## Cc1ccnc(NC(=O)c2ccccc2NC(=O)c2ccc(N3CCCN(C)CC3)cc2)c1
Coagulation factor X [2]
  inhibition: 56%

## COc1ccc(NC(=O)c2cccc(O[C@@H]3O[C@H](C(=O)O)[C@@H](O)[C@H](O)[C@H]3O)c2NC(=O)c2ccc(N3CCCN(C)CC3)cc2)cc1
Coagulation factor X [1]
  IC50: 66 nM

## Cc1ccccc1NC(=O)c1ccccc1NC(=O)c1ccc(N2CCCN(C)CC2)cc1
Coagulation factor X [2]
  inhibition: 16%

## Cc1ccc(NC(=O)c2ccccc2NC(=O)c2ccc(N3CCCN(C)CC3)cc2)nc1
Coagulation factor X [2]
  inhibition: 73%

## CN1CCCN(c2ccc(C(=O)Nc3ccccc3C(=O)Nc3cccc(Cl)c3)cc2)CC1
Coagulation factor X [2]
  inhibition: 76%
